From ChEMBL document CHEMBL3351317 (J Med Chem, 2014)
Blank lines part the entries; values can stand above or below the compound they belong to.

Experiments:
[1] = Distribution coefficient, log D between 1-octonol and aqueous phosphate buffer at pH 7.4; assay type: physicochemical; settings: 1-octanol/aqueous phosphate buffer
In short: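 logD measured as distribution between 1-octanol and aqueous phosphate buffer, pH 7.4.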

Mus musculus = species on record: Mus musculus; experiment: fCmax in mouse during 12 days study; assay type: ADME, organism-based; settings: in vivo, 288 h
[2] = Permeability from apical to basolateral side in human Caco2 cells at 10 uM; assay type: ADME, cell-based; settings: Caco-2
In short: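 In vitro Caco-2 monolayer, compound at 10 µM. Apparent permeability (Papp) measured apical to basolateral; efflux ratio also determined.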

[3] = Stability in pH 1 to 8 buffer; assay type: physicochemical
[4] = Stability in pH 10 buffer assessed as loss of trifluoro-oxadiazole group; assay type: physicochemical
[5] = Degradation half life in pH 10 buffer assessed as loss of trifluoro-oxadiazole group by measuring piperazine level at 25 degC; assay type: physicochemical
[6] = Plasma clearance in C57BL6 mouse at 3 mg/kg, iv or 5 mg/kg, po; assay type: ADME, organism-based
In short: (§1)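 Male C57BL6 mice. IV dose 3 mg/kg as a solution in 5% DMSO:95% hydroxypropyl β-cyclodextrin. Oral dose 5 mg/kg as a 0.1% HMPC/tween suspension. Plasma sampled for pharmacokinetic parameters.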

[7] = Volume of distribution at steady state in C57BL6 mouse at 3 mg/kg, iv or 5 mg/kg, po; assay type: ADME, organism-based; settings: in vivo, read-out: Vdss; in short: as §1
[8] = Half life in C57BL6 mouse at 5 mg/kg, po; assay type: ADME, organism-based; design: dose 5 mg/kg, route oral; settings: in vivo
[9] = Half life in C57BL6 mouse at 3 mg/kg, iv; assay type: ADME, organism-based; design: dose 3 mg/kg, route intravenous; settings: in vivo
In short: (§2)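 Male C57BL6 mice given 3 mg/kg, male Han Wistar rats 2 mg/kg, beagle dogs (male and female) 2 mg/kg, IV as solution in 5% DMSO:95% hydroxypropyl β-cyclodextrin; plasma PK parameters determined.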

[10] = Oral bioavailability in C57BL6 mouse at 5 mg/kg; assay type: ADME, organism-based; settings: in vivo; in short: as §1
[11] = Plasma clearance in Han Wistar rat at 2 mg/kg, iv or 5 mg/kg, po; assay type: ADME, organism-based
In short: (§3)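 Male Han Wistar rats. IV dose 2 mg/kg in 5% DMSO:95% hydroxypropyl β-cyclodextrin. Oral dose 5 mg/kg as a 0.1% HMPC/tween suspension. Plasma pharmacokinetic parameters derived.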

[12] = Volume of distribution at steady state in Han Wistar rat at 2 mg/kg, iv or 5 mg/kg, po; assay type: ADME, organism-based; settings: in vivo, read-out: Vdss; in short: as §3
[13] = Half life in Han Wistar rat at 5 mg/kg, po; assay type: ADME, organism-based; design: dose 5 mg/kg, route oral; settings: in vivo
[14] = Half life in Han Wistar rat at 2 mg/kg, iv; assay type: ADME, organism-based; design: dose 2 mg/kg, route intravenous; settings: in vivo; in short: as §2
[15] = Oral bioavailability in Han Wistar rat at 5 mg/kg; assay type: ADME, organism-based; settings: in vivo; in short: as §3
[16] = Plasma clearance in beagle dog at 2 mg/kg, iv or 3.4 mg/kg, po; assay type: ADME, organism-based, Canis lupus familiaris
In short: (§4)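 Beagle dogs, male and female. IV dose 2 mg/kg in 5% DMSO:95% hydroxypropyl β-cyclodextrin. Oral dose 3.4 mg/kg as a 0.1% Pluronic F127 suspension. Plasma pharmacokinetic parameters derived.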

[17] = Volume of distribution at steady state in beagle dog at 2 mg/kg, iv or 3.4 mg/kg, po; assay type: ADME, organism-based, Canis lupus familiaris; settings: in vivo, read-out: Vdss; in short: as §4
[18] = Half life in beagle dog at 3.4 mg/kg, po; assay type: ADME, organism-based, Canis lupus familiaris; design: dose 3.4 mg/kg, route oral; settings: in vivo
[19] = Half life in beagle dog at 2 mg/kg, iv; assay type: ADME, organism-based, Canis lupus familiaris; design: dose 2 mg/kg, route intravenous; settings: in vivo; in short: as §2
[20] = Oral bioavailability in beagle dog at 3.4 mg/kg; assay type: ADME, organism-based, Canis lupus familiaris; settings: in vivo; in short: as §4
[21] = Intrinsic clearance in mouse hepatocytes assessed per million cells; assay type: ADME, cell-based, Hepatocyte; settings: read-out: CLH
[22] = Intrinsic clearance in dog hepatocytes assessed per million cells; assay type: ADME, cell-based, Canis lupus familiaris, Hepatocyte; settings: read-out: CLH
[23] = Intrinsic clearance in human hepatocytes assessed per million cells; assay type: ADME, cell-based, Hepatocyte; settings: read-out: CLH
[24] = Cmax in Han Wistar rat at 4.5 mg/kg, po; assay type: ADME, organism-based; design: dose 4.5 mg/kg, route oral; settings: in vivo
[25] = Cmax in Han Wistar rat at […], po; assay type: ADME, organism-based; design: dose 7.1 mg/kg, route oral; settings: in vivo
[26] = Cmax in Han Wistar rat at 12 mg/kg, po; assay type: ADME, organism-based; design: dose 12 mg/kg, route oral; settings: in vivo
[27] = Cmax in Han Wistar rat at 19 mg/kg, po; assay type: ADME, organism-based; design: dose 19 mg/kg, route oral; settings: in vivo
[28] = Cmax in Han Wistar rat at 100 mg/kg, po; assay type: ADME, organism-based; design: dose 100 mg/kg, route oral; settings: in vivo
[29] = Cmax in Han Wistar rat at 154 mg/kg, po; assay type: ADME, organism-based; design: dose 154 mg/kg, route oral; settings: in vivo
[30] = AUC (0 to 24 hrs) in Han Wistar rat at 4.5 mg/kg, po; assay type: ADME, organism-based; design: time < 24 hr, dose 4.5 mg/kg, route oral; settings: plasma
In short: (§5)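 Male Han Wistar rats, fed, single oral dose of suspension in 0.1% Pluronic F127; plasma AUC0-24hr in μM.h; mean of two animals.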

[31] = AUC (0 to 24 hrs) in Han Wistar rat at […], po; assay type: ADME, organism-based; design: time < 24 hr, dose 7.1 mg/kg, route oral; settings: plasma
[32] = AUC (0 to 24 hrs) in Han Wistar rat at 12 mg/kg, po; assay type: ADME, organism-based; design: time < 24 hr, dose 12 mg/kg, route oral; settings: plasma; in short: as §5
[33] = AUC (0 to 24 hrs) in Han Wistar rat at 19 mg/kg, po; assay type: ADME, organism-based; design: time < 24 hr, dose 19 mg/kg, route oral; settings: plasma; in short: as §5
[34] = AUC (0 to 24 hrs) in Han Wistar rat at 100 mg/kg, po; assay type: ADME, organism-based; design: time < 24 hr, dose 100 mg/kg, route oral; settings: plasma; in short: as §5
[35] = AUC (0 to 24 hrs) in Han Wistar rat at 154 mg/kg, po; assay type: ADME, organism-based; design: time < 24 hr, dose 154 mg/kg, route oral; settings: plasma; in short: as §5
[36] = Cmax in beagle dog at 5 mg/kg, po; assay type: ADME, organism-based, Canis lupus familiaris; design: dose 5 mg/kg, route oral; settings: in vivo
[37] = Cmax in beagle dog at 50 mg/kg, po; assay type: ADME, organism-based, Canis lupus familiaris; design: dose 50 mg/kg, route oral; settings: in vivo
[38] = Cmax in beagle dog at 98 mg/kg, po; assay type: ADME, organism-based, Canis lupus familiaris; design: dose 98 mg/kg, route oral; settings: in vivo
[39] = AUC (0 to 24 hrs) in beagle dog at 5 mg/kg, po; assay type: ADME, organism-based, Canis lupus familiaris; design: time < 24 hr, dose 5 mg/kg, route oral; settings: plasma
In short: (§6)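 Beagle dogs (one male, one female), fed, single oral dose of suspension in 0.1% Pluronic F127; plasma AUC0-24hr in μM.h; mean of the two animals.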

[40] = AUC (0 to 24 hrs) in beagle dog at 50 mg/kg, po; assay type: ADME, organism-based, Canis lupus familiaris; design: time < 24 hr, dose 50 mg/kg, route oral; settings: plasma; in short: as §6
[41] = AUC (0 to 24 hrs) in beagle dog at 98 mg/kg, po; assay type: ADME, organism-based, Canis lupus familiaris; design: time < 24 hr, dose 98 mg/kg, route oral; settings: plasma; in short: as §6
[42] = Cmax in C57BL6 mouse at […], po; assay type: ADME, organism-based; design: dose 5.7 mg/kg, route oral; settings: in vivo
[43] = Cmax in C57BL6 mouse at 11 mg/kg, po; assay type: ADME, organism-based; design: dose 11 mg/kg, route oral; settings: in vivo
[44] = Cmax in C57BL6 mouse at 31 mg/kg, po; assay type: ADME, organism-based; design: dose 31 mg/kg, route oral; settings: in vivo
[45] = Cmax in C57BL6 mouse at 57 mg/kg, po; assay type: ADME, organism-based; design: dose 57 mg/kg, route oral; settings: in vivo
[46] = AUC (0 to 24 hrs) in C57BL6 mouse at […], po; assay type: ADME, organism-based; design: time < 24 hr, dose 5.7 mg/kg, route oral; settings: plasma
[47] = AUC (0 to 24 hrs) in C57BL6 mouse at 11 mg/kg, po; assay type: ADME, organism-based; design: time < 24 hr, dose 11 mg/kg, route oral; settings: plasma
In short: (§7)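 Male C57BL6 mice, fed, single oral dose of suspension in 0.1% Pluronic F127; plasma sampled, AUC0-24hr in μM.h; mean of two animals.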

[48] = AUC (0 to 24 hrs) in C57BL6 mouse at 31 mg/kg, po; assay type: ADME, organism-based; design: time < 24 hr, dose 31 mg/kg, route oral; settings: plasma; in short: as §7
[49] = AUC (0 to 24 hrs) in C57BL6 mouse at 57 mg/kg, po; assay type: ADME, organism-based; design: time < 24 hr, dose 57 mg/kg, route oral; settings: plasma; in short: as §7

- logD [1]: 3.7
Compound: C[C@@H]1CN(c2nc(C(F)(F)F)no2)CCN1c1ncc(OCc2ccc(S(C)(=O)=O)cc2F)cn1

- logD [1]: 3.6
- fCmax (Mus musculus): 0.7 µM
- Papp A→B at 10 µM [2]: 10 ×10⁻⁶ cm/s
- Stability [3]: Stable
- Stability [4]: Unstable
- t1/2 [5]: 60 h
- clearance [6]: 9.8 mL/min/kg
- Vd [7]: 5.1 L/kg
- half-life [8]: 6.9 h
- half-life [9]: 6.3 h
- bioavailability [10]: 76%
- clearance [11]: 11 mL/min/kg
- Vd [12]: 5.2 L/kg
- half-life [13]: 6.7 h
- half-life [14]: 6.1 h
- bioavailability [15]: 85%
- clearance [16]: 1.6 mL/min/kg
- Vd [17]: 3.3 L/kg
- half-life [18]: 30 h
- half-life [19]: 26 h
- bioavailability [20]: 98%
- hepatocyte CLint [21]: 7 µL/min/1e6 cells
- hepatocyte CLint [22]: < 2 µL/min/1e6 cells
- hepatocyte CLint [23]: < 2 µL/min/1e6 cells
- Cmax [24]: 0.8 µM
- Cmax [25]: 1.1 µM
- Cmax [26]: 3.4 µM
- Cmax [27]: 7.5 µM
- Cmax [28]: 8 µM
- Cmax [29]: 13.7 µM
- AUC(0-t) at 24 h [30]: 10 µM·h
- AUC(0-t) at 24 h [31]: 11 µM·h
- AUC(0-t) at 24 h [32]: 33 µM·h
- AUC(0-t) at 24 h [33]: 106 µM·h
- AUC(0-t) at 24 h [34]: 123 µM·h
- AUC(0-t) at 24 h [35]: 247 µM·h
- Cmax [36]: 1.5 µM
- Cmax [37]: 3.2 µM
- Cmax [38]: 5.3 µM
- AUC(0-t) at 24 h [39]: 20 µM·h
- AUC(0-t) at 24 h [40]: 42 µM·h
- AUC(0-t) at 24 h [41]: 78 µM·h
- Cmax [42]: 2.5 µM
- Cmax [43]: 3.3 µM
- Cmax [44]: 11.8 µM
- Cmax [45]: 29 µM
- AUC(0-t) at 24 h [46]: 26 µM·h
- AUC(0-t) at 24 h [47]: 35 µM·h
- AUC(0-t) at 24 h [48]: 151 µM·h
- AUC(0-t) at 24 h [49]: 456 µM·h
Compound: C[C@@H]1CN(c2nc(C(F)(F)F)no2)CCN1c1ncc(OCc2ccc(CS(C)(=O)=O)cc2F)cn1

- logD [1]: 3.4
Compound: C[C@@H]1CN(c2nc(C(F)(F)F)no2)CCN1c1ncc(OCc2ccc(C[S+](C)[O-])cc2F)cn1 (stereo not given in full)

- logD [1]: 2.8
Compound: C[C@@H]1CN(c2nc(C(F)(F)F)no2)CCN1c1ncc(OCc2ccc(CS(C)(=N)=O)cc2F)cn1 (stereo not given in full)

- logD [1]: 3.4
Compound: C[C@@H]1CN(c2nc(C(F)(F)F)no2)CCN1c1ncc(OCc2ccc(N=S(C)(C)=O)cc2F)cn1

- logD [1]: 3.1
Compound: CC(C)c1noc(N2CCN(c3ncc(OCc4ccc(CS(C)(=O)=O)cc4F)cn3)[C@H](C)C2)n1

More lines, now with the values behind:

Compound: C[C@@H]1CN(c2nnc(C(F)(F)F)o2)CCN1c1ncc(OCc2ccc(CS(C)(=N)=O)cc2F)cn1 (stereo not given in full)
- logD [1]: 2.1

Compound: C[C@@H]1CN(C(=O)OC2(C(F)(F)F)COC2)CCN1c1ncc(OCc2ccc(CS(C)(=O)=O)cc2F)cn1
- logD [1]: 2.9

Compound: C[C@@H]1CN(C(=O)OC2(C(F)(F)F)COC2)CCN1c1ncc(OCc2ccc(OS(C)(=O)=O)cc2F)cn1
- logD [1]: 3.7

Compound: C[C@@H]1CN(C(=O)OC2(C(F)(F)F)COC2)CCN1c1ncc(OCc2ccc(S(C)(=O)=O)cc2F)cn1
- logD [1]: 3

Compound: CC(C)c1noc(N2CCN(c3ncc(OCc4ccc(S(C)(=O)=O)cc4F)cn3)[C@H](C)C2)n1
- logD [1]: 3.4
